The test system of assay [1] is A2780. Briefly: Inhibitory concentration against human A2780 ovarian adenocarcinoma cell line. It is filed as functional, cell-based. A digest of the protocol:
(§1)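 Cells kept in RPMI1640 with 10% fetal calf serum, 2 mM L-glutamine and 1% antibiotics at 37 °C, 5% CO2. Cp8 subline was derived by chronic cisplatin exposure. 1 × 10^3 cells/well grew 24 h, then were exposed to 0-500 µM final for 120 h (DMSO ≤0.1% final). MTT was read after 3 h, A570. Run three times in quadruplicate. IC50 from nonlinear regression; mean ± SE.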

Assay [2] concerns A2780. The assay can be described thus: Inhibitory concentration against cisplatin-resistant A2780 human ovarian adenocarcinoma cell line. The class given is functional, cell-based. A digest of the protocol:
as §1

The record followed here is ChEMBL document CHEMBL1142655, “Cytotoxicity of cis-platinum(II) conjugate models. The effect of chelating arms and leaving groups on cytotoxicity: a quantitative structure-activity relationship approach” (J Med Chem, 2005).

Consider DICHLORO(ETHYLENEDIAMINE) PLATINUM (II), for which the IC50 (usually the concentration needed to halve the response being measured) with A2780 [1] came to 5.55 µM; in the assay with A2780 [2], 118 µM.

On to CARBOPLATIN, for which the IC50 came out at 7.66 µM in the assay on A2780 [1] and 123 µM in the assay with A2780 [2].

As for CISPLATIN, the figures for the IC50 in the assay on A2780 [1] and with A2780 [2] were 1.37 µM and 45 µM, respectively.

Regarding OXALIPLATIN, the IC50 amounted to 0.48 µM in the assay with A2780 [1] and 6.62 µM with A2780 [2].
